Experimental data: ChEMBL document CHEMBL1833955, “Optimization of (arylpiperazinylbutyl)oxindoles exhibiting selective 5-HT₇ receptor antagonist activity” (J Med Chem, 2011)

Columns and labels:
[1] = biological target: 5-hydroxytryptamine receptor 7 (Homo sapiens, UniProt P34969); assay: Displacement of [3H]CT from human 5-HT7 receptor expressed in CHO cells by scintillation spectrometry; format: cell-based
Method in brief: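 Cloned human 5-HT7 receptor from CHO cells, run under the supplier's recommended conditions with [3H]CT. Nonspecific binding with 25 μM clozapine. Ended by GF/C filtration, then scintillation counting. Ki taken from two nine-concentration displacement curves run in triplicate, single-site fit.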

[2] = biological target: T1, 5-hydroxytryptamine receptor 1A (Rattus norvegicus, UniProt P19327); assay: Displacement of [3H]8-OH-DPAT from 5-HT1A receptor in rat frontal cortex membrane after 45 mins by scintillation counting; format: cell membranes
T1 sequence (P19327 whole entry): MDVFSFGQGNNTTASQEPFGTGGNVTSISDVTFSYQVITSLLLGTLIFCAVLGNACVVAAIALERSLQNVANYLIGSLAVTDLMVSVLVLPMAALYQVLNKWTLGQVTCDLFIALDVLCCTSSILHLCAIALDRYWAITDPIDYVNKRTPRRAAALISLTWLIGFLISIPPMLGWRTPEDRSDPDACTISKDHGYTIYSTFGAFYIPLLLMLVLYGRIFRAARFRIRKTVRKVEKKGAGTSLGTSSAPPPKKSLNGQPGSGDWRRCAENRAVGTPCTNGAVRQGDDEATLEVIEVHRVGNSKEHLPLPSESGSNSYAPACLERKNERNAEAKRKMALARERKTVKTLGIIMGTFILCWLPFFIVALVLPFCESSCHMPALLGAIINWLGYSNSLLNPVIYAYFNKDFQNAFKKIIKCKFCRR
Method in brief: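 Membranes from adult rat frontal cortex, prepared in 50 mM Tris-HCl pH 7.7 with washes and a 37 °C preincubation. Incubation buffer: 6.66 mM CaCl2, 16.66 μM pargyline, 0.166% ascorbic acid. Ligand 1.5 nM [3H]8-OH-DPAT; 10 μM 5-HT defines nonspecific binding. 45 min at 25 °C, GF/B filtration, scintillation counting. Triplicates; Ki from two nine-point curves, single-site fit.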

[3] = biological target: T2, Adrenergic receptor alpha-1 (Rattus norvegicus, UniProt P15823+P23944+P43140); assay: Displacement of [3H]prazosin from alpha1-adrenergic receptor in rat frontal cortex membrane after 45 mins by scintillation spectrometry; format: cell membranes
T2 sequence (P15823 whole entry): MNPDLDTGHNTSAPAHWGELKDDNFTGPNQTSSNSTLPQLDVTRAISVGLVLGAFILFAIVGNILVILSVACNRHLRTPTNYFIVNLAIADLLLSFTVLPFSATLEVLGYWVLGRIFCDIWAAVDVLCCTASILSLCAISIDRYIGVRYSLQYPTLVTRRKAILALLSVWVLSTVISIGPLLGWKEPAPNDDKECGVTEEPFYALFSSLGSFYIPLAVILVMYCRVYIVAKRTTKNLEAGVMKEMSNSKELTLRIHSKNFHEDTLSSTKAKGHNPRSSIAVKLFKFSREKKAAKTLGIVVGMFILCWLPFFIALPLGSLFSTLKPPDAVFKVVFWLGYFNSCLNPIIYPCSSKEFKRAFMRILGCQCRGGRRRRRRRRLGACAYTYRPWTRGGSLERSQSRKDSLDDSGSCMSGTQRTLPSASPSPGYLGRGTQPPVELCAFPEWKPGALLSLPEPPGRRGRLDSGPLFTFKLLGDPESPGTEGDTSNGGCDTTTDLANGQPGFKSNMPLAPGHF
T2 sequence (P23944 whole entry): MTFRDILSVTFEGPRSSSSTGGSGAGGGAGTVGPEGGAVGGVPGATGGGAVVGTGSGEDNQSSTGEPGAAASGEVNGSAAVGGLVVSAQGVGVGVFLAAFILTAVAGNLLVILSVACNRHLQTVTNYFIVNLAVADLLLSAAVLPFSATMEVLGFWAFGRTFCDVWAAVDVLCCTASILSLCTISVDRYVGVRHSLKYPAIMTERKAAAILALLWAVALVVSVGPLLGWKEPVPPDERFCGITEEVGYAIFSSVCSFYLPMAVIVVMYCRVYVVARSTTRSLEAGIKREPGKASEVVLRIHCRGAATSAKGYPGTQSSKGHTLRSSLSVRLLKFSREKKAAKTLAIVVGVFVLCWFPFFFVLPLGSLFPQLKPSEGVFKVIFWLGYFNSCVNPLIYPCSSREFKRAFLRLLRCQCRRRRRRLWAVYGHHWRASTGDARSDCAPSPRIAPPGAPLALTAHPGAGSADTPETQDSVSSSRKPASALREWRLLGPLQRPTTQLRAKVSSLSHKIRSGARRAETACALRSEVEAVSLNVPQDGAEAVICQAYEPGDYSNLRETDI
T2 sequence (P43140 whole entry): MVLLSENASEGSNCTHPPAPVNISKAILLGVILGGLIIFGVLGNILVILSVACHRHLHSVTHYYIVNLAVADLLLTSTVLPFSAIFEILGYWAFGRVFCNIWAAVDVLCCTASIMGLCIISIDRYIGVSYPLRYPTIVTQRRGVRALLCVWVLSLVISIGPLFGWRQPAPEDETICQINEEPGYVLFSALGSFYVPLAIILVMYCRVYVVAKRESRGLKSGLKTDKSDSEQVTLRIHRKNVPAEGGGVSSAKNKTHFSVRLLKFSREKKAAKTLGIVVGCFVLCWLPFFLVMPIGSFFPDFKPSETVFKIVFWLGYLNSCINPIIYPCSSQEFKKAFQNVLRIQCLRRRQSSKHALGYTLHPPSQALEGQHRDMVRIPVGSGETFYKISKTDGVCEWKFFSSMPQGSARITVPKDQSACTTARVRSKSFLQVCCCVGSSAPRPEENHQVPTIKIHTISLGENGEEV
Method in brief: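 Rat frontal cortex tissue frozen on dry ice, homogenised in 50 mM Tris-HCl pH 7.7 and washed by centrifugation. [3H]prazosin at 0.6 nM; 10 μM prazosin defines nonspecific binding. 45 min at 25 °C, GF/B filtration, scintillation counting. Triplicates; Ki from two nine-concentration curves fitted to a single-site model.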

[4] = Metabolic stability in human liver microsomes after 60 mins by HPLC-MS/MS analysis; format: ADME, Microsome; conditions: read-out: Stability
Method in brief: (§1)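 Test compound at 100 nM final incubated with rat or human liver microsomes (0.33 mg/mL) at 37 °C for 0, 5, 15, 30 and 60 min. Buffer Tris-HCl pH 7.4 with Mg2+ and BSA. Reaction started with NADPH and stopped with ice-cold MeOH. Parent compound measured by HPLC-MS/MS, positive-ion MRM.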

[5] = Selectivity ratio of Ki for 5-HT1A receptor in rat frontal cortex membrane to Ki for human 5-HT7 receptor; format: cell membranes
[6] = Metabolic stability in rat liver microsomes after 60 mins by HPLC-MS/MS analysis; format: ADME, Microsome; conditions: read-out: Stability; method in brief: as §1
[7] = Selectivity ratio of Ki for alpha1-adrenergic receptor in rat frontal cortex membrane to Ki for human 5-HT7 receptor; format: cell membranes
[8] = biological target: T3, 5-hydroxytryptamine receptor 1A (Rattus norvegicus) (UniProt P19327); assay: Displacement of [3H]8-OH-DPAT from 5-HT1A receptor in rat frontal cortex membrane at 10^-7 M after 45 mins by scintillation counting; format: cell membranes
T3 sequence (whole entry): T1 sequence (P19327 whole entry)

[9] = Plasma concentration in NMRI mouse at 10 mg/kg, ip after 30 mins by HPLC-MS/MS analysis; format: ADME, organism-based; parameters: dose 10 mg/kg, route intraperitoneal
Method in brief: (§2)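 Male NMRI mice, 25–30 g, given four compounds together ip as a cassette suspension in 0.4% methyl cellulose (n = 3/dose). After 30 min, vena cava blood and brain collected. Brain homogenised in 4 volumes of water; samples extracted with acetonitrile–water 3:1 and analysed by gradient HPLC-MS/MS against spiked calibrators. Brain/plasma given as percentage.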

[10] = Plasma concentration in NMRI mouse at 1 mg/kg, ip after 30 mins by HPLC-MS/MS analysis; format: ADME, organism-based; parameters: dose 1 mg/kg, route intraperitoneal; method in brief: as §2
[11] = Plasma concentration in NMRI mouse at 3 mg/kg, ip after 30 mins by HPLC-MS/MS analysis; format: ADME, organism-based; parameters: dose 3 mg/kg, route intraperitoneal; method in brief: as §2
[12] = Drug level in NMRI mouse brain at 10 mg/kg, ip after 30 mins by HPLC/MS/MS analysis; format: ADME, organism-based; parameters: dose 10 mg/kg, route intraperitoneal; conditions: read-out: Drug uptake; method in brief: as §2
[13] = Drug level in NMRI mouse brain at 1 mg/kg, ip after 30 mins by HPLC/MS/MS analysis; format: ADME, organism-based; parameters: dose 1 mg/kg, route intraperitoneal; conditions: read-out: Drug uptake; method in brief: as §2
Mus musculus = assay: Anxiolytic activity in ip dosed NMRI mouse assessed as behavioral activity administered 30 mins prior to test measured up to 5 mins by light-dark test; format: functional; conditions: read-out: MED
Method in brief: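 Male NMRI mice, 25–33 g, housed in the dark, dosed ip 30 min before test. Each mouse placed in the centre of the lit side of an automated two-compartment chamber under a 2-lx light. Activity recorded for 5 min: time in each area, transitions, horizontal and vertical activity. Means ± SEM, one-way ANOVA with Duncan's test; MED reported.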

[14] = Drug level in NMRI mouse brain at 3 mg/kg, ip after 30 mins by HPLC/MS/MS analysis; format: ADME, organism-based; parameters: dose 3 mg/kg, route intraperitoneal; conditions: read-out: Drug uptake; method in brief: as §2

5-hydroxytryptamine receptor 7, sequence (P34969 whole entry): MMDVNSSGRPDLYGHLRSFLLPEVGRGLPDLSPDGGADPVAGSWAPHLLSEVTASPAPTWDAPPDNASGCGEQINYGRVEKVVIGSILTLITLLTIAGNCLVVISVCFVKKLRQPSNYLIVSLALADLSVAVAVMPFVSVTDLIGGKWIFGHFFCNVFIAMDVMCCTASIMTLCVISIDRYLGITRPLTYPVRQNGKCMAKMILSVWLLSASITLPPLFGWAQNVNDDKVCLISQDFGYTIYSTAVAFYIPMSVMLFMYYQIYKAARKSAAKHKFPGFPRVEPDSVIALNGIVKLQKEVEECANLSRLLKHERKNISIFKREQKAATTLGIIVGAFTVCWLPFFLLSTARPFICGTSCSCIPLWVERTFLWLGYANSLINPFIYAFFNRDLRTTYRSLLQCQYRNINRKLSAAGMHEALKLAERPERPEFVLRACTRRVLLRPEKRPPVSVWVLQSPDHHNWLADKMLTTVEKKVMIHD

Structure (SMILES)	Ki [1] [µM]	Ki [2] [µM]	Ki [3] [µM]	inhibition [8] [%]	further results
O=C1Nc2cc(F)ccc2C1CCCCN1CCN(c2ccccn2)CC1 (configuration not stated)	0.0168	0.099	0.033		
CCC1(CCCCN2CC=C(c3cccc(Cl)c3)CC2)C(=O)Nc2ccc(F)cc21 (configuration not stated)	0.052	0.123	0.14		
CCC1(CCCCN2CCN(c3cccc(Cl)c3)CC2)C(=O)Nc2c1cc(Cl)c(F)c2Cl (configuration not stated)	0.072	0.68	0.097		
O=C1Nc2ccccc2C1CCCCN1CCN(c2ccc(Cl)cc2)CC1 (configuration not stated)	0.007		0.042		remaining at 1 h [4]: 52%; Ratio Ki [5]: 257; remaining at 1 h [6]: 10%; Ratio Ki [7]: 6
O=C1Nc2c(Cl)cc(Cl)cc2C1CCCCN1CCN(c2ccc(Cl)cc2)CC1 (configuration not stated)	0.107		0.757		
O=C1Nc2ccc(F)cc2C1CCCCN1CCN(c2ccccc2)CC1 (configuration not stated)	0.047		0.02		
CCC1(CCCCN2CCN(c3ccccn3)CC2)C(=O)Nc2ccccc21 (configuration not stated)	0.004	0.055	0.15		
CCC1(CCCCN2CCC(c3ccc(F)cc3)CC2)C(=O)Nc2ccccc21 (configuration not stated)	0.0069		0.029	11	
O=C1Nc2ccccc2C1CCCCN1CCN(c2ccccn2)CC1 (configuration not stated)	0.0109	0.056	0.13		
O=C1Nc2ccccc2C1CCCCN1CCN(c2ccc(F)cc2)CC1 (configuration not stated)	0.005		0.014	10	
CCC1(CCCCN2CC=C(c3ccc(F)cc3)CC2)C(=O)Nc2ccccc21 (configuration not stated)			0.046	62	
O=C1Nc2cc(F)ccc2C1CCCCN1CC=C(c2cccc(Cl)c2)CC1 (configuration not stated)	0.013			72	
O=C1Nc2ccccc2C1CCCCN1CCN(c2ccccc2)CC1 (configuration not stated)	0.016	0.243	0.022		
O=C1Nc2cc(F)ccc2C1CCCCN1CCN(c2cccc(Cl)c2)CC1 (configuration not stated)	0.0067	0.118	0.0125		
O=C1Nc2ccccc2C1CCCCN1CC=C(c2cccc(C(F)(F)F)c2)CC1 (configuration not stated)	0.0111	0.019	0.31		

Now from value to compound, other results behind:

Ki [1] [µM]	Ki [2] [µM]	Ki [3] [µM]	inhibition [8] [%]	Structure (SMILES)	further results
0.053	0.03	0.064		CCC1(CCCCN2CCN(c3ccccc3Cl)CC2)C(=O)Nc2ccccc21 (configuration not stated)	
0.139		0.38	11	CCC1(CCCCN2CCN(c3ccc(Cl)cc3Cl)CC2)C(=O)Nc2ccccc21 (configuration not stated)	remaining at 1 h [4]: 28%; remaining at 1 h [6]: 17%; Ratio Ki [7]: 3
0.04		0.116	0	O=C1Nc2ccc(F)cc2C1CCCCN1CCN(c2ccc(Cl)cc2)CC1 (configuration not stated)	remaining at 1 h [4]: 44%; Ratio Ki [5]: > 100; remaining at 1 h [6]: 28%; Ratio Ki [7]: 3
	0.0098	0.027		CCC1(CCCCN2CCN(c3ccccc3OC)CC2)C(=O)Nc2ccccc21 (configuration not stated)	
		0.19	9	CCC1(CCCCN2CCN(c3ccc(Cl)cc3)CC2)C(=O)Nc2ccc(F)cc21 (configuration not stated)	concentration at 0.5 h [9]: 271 nM; remaining at 1 h [4]: 36%; Ratio Ki [5]: > 100; concentration at 0.5 h [10]: 44 nM; concentration at 0.5 h [11]: 211 nM; concentration at 0.5 h [12]: 342 nM; concentration at 0.5 h [13]: 51 nM; remaining at 1 h [6]: 17%; minimal effective dose (Mus musculus): > 10 mg/kg; concentration at 0.5 h [14]: 186 nM; Ratio Ki [7]: 68
0.0051	0.036			CCC1(CCCCN2CCN(c3cccc(C(F)(F)F)c3)CC2)C(=O)Nc2ccccc21 (configuration not stated)	
	0.111	0.046		CCC1(CCCCN2CCN(c3cccc(Cl)c3)CC2)C(=O)Nc2ccc(F)cc21 (configuration not stated)	
0.01		0.191	0	CCC1(CCCCN2CCN(c3ccc(Cl)cc3)CC2)C(=O)Nc2cc(F)c(Cl)cc21 (configuration not stated)	remaining at 1 h [4]: 10%; Ratio Ki [5]: > 100; remaining at 1 h [6]: 18%; Ratio Ki [7]: 19
0.025		0.055	6	O=C1Nc2cc(F)ccc2C1CCCCN1CCN(c2ccc(Cl)cc2)CC1 (configuration not stated)	
0.011	0.073			CCC1(CCCCN2CCN(c3cccc(F)c3)CC2)C(=O)Nc2ccccc21 (configuration not stated)	
		0.117	16	CCC1(CCCCN2CCN(c3cccc(Cl)c3)CC2)C(=O)Nc2cc(F)c(Cl)cc21 (configuration not stated)	remaining at 1 h [4]: 46%; Ratio Ki [5]: > 100; remaining at 1 h [6]: 16%; Ratio Ki [7]: 13
